Experimental data collected from several papers.
Each line is one published result; the experiments were not run side by side.
Target: Interleukin-1 receptor-associated kinase 1 (IRAK1, Homo sapiens, UniProt P51617)

Compound	assay	setting	endpoint	value
CCCCC(=O)Nc1ccc(-c2ccc3ncn(CCC)c(=O)c3c2)cn1	binding, competition with immobilised ligand	0.5 µM	remaining binding	75%
Cc1cc(O)c(-c2ccc([C@@H](C)CN(C)C)cc2)c2c1[nH]c(=O)c1sccc12	enzyme activity, inhibitor	0.1 µM	inhibition	-2.56%
C#Cc1cc(-c2cc(Nc3nc(N[C@@H](C)c4ccc(F)cn4)ncc3Cl)n[nH]2)ccc1C=O	enzyme activity, inhibitor	0.2 µM	inhibition	10.8%
C1=C/COCc2cc(ccc2OCCN2CCCC2)Nc2nccc(n2)-c2cccc(c2)COC/1	binding	0.1 µM	remaining binding	0%
CO[C@@H]1[C@H](N(C)C(=O)c2ccccc2)C[C@H]2O[C@]1(C)n1c3ccccc3c3c4c(c5c6ccccc6n2c5c31)C(=O)NC4	enzyme activity, inhibitor	1 µM	inhibition	19%
Cc1ccc(NC(=O)c2ccnc(C(F)(F)F)c2)cc1-c1cc(OCCO)nc(N2CCOCC2)c1	binding	1 µM	remaining binding	100%
C=CC(=O)N1CCC([C@@H]2CCNc3c(C(N)=O)c(-c4ccc(Oc5ccccc5)cc4)nn32)CC1	enzyme activity, inhibitor	1 µM	inhibition	0%
C[C@H]1CC[C@H](n2c3cnccc3c3cnc(Nc4ccc5c(n4)CCN(C(=O)CO)C5)nc32)CC1	cell-free assay	1 µM	remaining signal	23%
COc1ccc2oc(-c3ccc4nc(N)oc4c3)c/c(=N\c3ccccc3NC(=O)CCN)c2c1	binding	1 µM	remaining binding	102%
